Measured values: ChEMBL document CHEMBL3351346, “Design, synthesis, structure-function relationship, bioconversion, and pharmacokinetic evaluation of ertapenem prodrugs” (J Med Chem, 2014)

Legend:
Canis familiaris [1] = assay: Oral bioavailability in fasted Beagle dog assessed as assessed as ertapenem and monoetser metabolites level at 10 mg/kg dosed through intraduodenal route by LC-MS/MS method; type: ADME, organism-based, Canis lupus familiaris; conditions: in vivo
In short: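 Total absorption followed intraduodenal dosing with LC-MS/MS of plasma over 8 h. It was calculated as the combined dose-normalized AUC of circulating parent prodrug, ertapenem and two monoesters, divided by dose-normalized AUC of ertapenem given iv. Vehicle was 30% Captisol or 0.5% methylcellulose.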

[2] = Stability in pH 2.0 simulated gastric fluid assessed as compound degradation to beta-lactam ring open products at 1 uM after 60 mins by LC-MS/MS method; type: ADME; conditions: read-out: Drug degradation
In short: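 Incubation was in simulated gastric fluid (SGF, pH 2.0) for 60 min, with loss to the β-lactam ring-opened product measured by LC-MS/MS.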

Canis familiaris [3] = assay: (§1) AUC (0 to 8 hrs) in fasted Beagle dog at 10 mg/kg dosed through intraduodenal route by LC-MS/MS method; type: ADME, organism-based, Canis lupus familiaris, Plasma; design: time < 8 hr, dose 10 mg/kg, route intraduodenal; conditions: in vivo, other, 8 h
In short: (§2)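 Prodrugs were given intraduodenally to bypass stomach acid. Plasma was sampled at intervals over 8 h, and parent prodrug, the two monoester metabolites and ertapenem were quantified by LC-MS/MS. The lower limit of quantitation was 5 nM. AUC(0–8) was used, and it differed from AUC(0–∞) by ±20%. Vehicles were 30% Captisol or 0.5% methylcellulose, as solution or suspension depending on compound.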

Canis familiaris [4] = assay: AUC (0 to 8 hrs) in fasted Beagle dog assessed as ertapenem level at 10 mg/kg dosed through intraduodenal route by LC-MS/MS method; type: ADME, organism-based, Canis lupus familiaris, Plasma; design: time < 8 hr, dose 10 mg/kg, route intraduodenal; conditions: in vivo, other; in short: as §2
[5] = Stability in pH 6.5 simulated gastrointestinal fluid assessed as compound remaining at 50 uM after 3 hrs by LC-MS/MS method; type: ADME; conditions: read-out: Stability
In short: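 Compounds at 50 μM were incubated in fasted-state simulated intestinal fluid (FaSSIF, pH 6.5) for over 3 h. Percent remaining was determined by LC-MS/MS.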

[6] = Stability in pH 7.4 phosphate buffer assessed as compound remaining at 50 uM after 3 hrs by LC-MS/MS method; type: physicochemical; conditions: read-out: Stability
[7] = Stability in human plasma assessed as compound remaining at 50 uM at 37 degC after 60 mins by LC-MS/MS method; type: ADME, cell-free; conditions: read-out: Stability
In short: (§3)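 Prodrugs were incubated in rat or human plasma for 60 min. Disappearance of prodrug and concomitant appearance of ertapenem were followed by LC-MS/MS, and in selected cases monoesters from partial hydrolysis were also monitored. Ertapenem itself was incubated the same way as a control.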

Canis familiaris [8] = assay: Oral bioavailability in fasted Beagle dog assessed as ertapenem level at 10 mg/kg dosed through intraduodenal route by LC-MS/MS method; type: ADME, organism-based, Canis lupus familiaris; conditions: in vivo
In short: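 After intraduodenal dosing, plasma over 8 h was analysed by LC-MS/MS. Bioavailability was calculated as dose-normalized AUC of ertapenem formed from the prodrug divided by dose-normalized AUC of ertapenem dosed iv. Vehicle was 30% Captisol or 0.5% methylcellulose.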

[9] = Stability in rat plasma assessed as compound remaining at 50 uM at 37 degC after 60 mins by LC-MS/MS method; type: ADME, cell-free; conditions: read-out: Stability; in short: as §3
Canis familiaris [10] = assay: AUC (0 to 8 hrs) in fasted Beagle dog assessed as 8-OH, C-3 ester level at 10 mg/kg dosed through intraduodenal route by LC-MS/MS method; type: ADME, organism-based, Canis lupus familiaris, Plasma; design: time < 8 hr, dose 10 mg/kg, route intraduodenal; conditions: in vivo, other; in short: as §2
[11] = as §1; type: ADME, organism-based, Canis lupus familiaris, Plasma; design: time < 8 hr, dose 10 mg/kg, route intraduodenal; conditions: Beagle, plasma; in short: as §2
Canis familiaris [12] = assay: AUC (0 to 8 hrs) in fasted Beagle dog assessed as 8-OH, benzoate ester level at 10 mg/kg dosed through intraduodenal route by LC-MS/MS method; type: ADME, organism-based, Canis lupus familiaris, Plasma; design: time < 8 hr, dose 10 mg/kg, route intraduodenal; conditions: in vivo, other; in short: as §2

SMILES	F (Canis familiaris [1]) [%]	degraded at 1 h, 1 µM [2] [%]	AUC (Canis familiaris [3]) [µM·h]	AUC (Canis familiaris [4]) [µM·h]	remaining at 3 h, 50 µM [5] [%]	remaining at 3 h, 50 µM [6] [%]	remaining at 1 h, 50 µM [7] [%]	F (Canis familiaris [8]) [%]	AUC (Canis familiaris [3]; BLD = below limit of detection)	remaining at 1 h, 50 µM [9] [%]	AUC (Canis familiaris [10]; BLD = below limit of detection)	AUC(0-t) at 8 h [11] [µM·h]	AUC (Canis familiaris [12]) [µM·h]	AUC (Canis familiaris [10]) [µM·h]	AUC (Canis familiaris [4]; BLD = below limit of detection)	F (Canis familiaris [8]; BLD = below limit of detection)
CCC(=O)OCOC(=O)C1=C(S[C@@H]2CN[C@H](C(=O)Nc3cccc(C(=O)OCOC(=O)CC)c3)C2)[C@H](C)[C@@H]2[C@@H]([C@@H](C)O)C(=O)N12	2.9	> 25		1.6	> 95	> 95	0	2.9	BLD	0	BLD					
COC(=O)C1=C(S[C@@H]2CN[C@H](C(=O)Nc3cccc(C(=O)OC)c3)C2)[C@H](C)[C@@H]2[C@@H]([C@@H](C)O)C(=O)N12	24.2	> 25		12	> 95	> 95	0	14.3		0		0.8	3.6	3.9		
CCCOC(=O)C1=C(S[C@@H]2CN[C@H](C(=O)Nc3cccc(C(=O)OCCC)c3)C2)[C@H](C)[C@@H]2[C@@H]([C@@H](C)O)C(=O)N12	11	> 25		7.3	> 95	> 95	7	9.8		0		1				
CCCCOC(=O)C1=C(S[C@@H]2CN[C@H](C(=O)Nc3cccc(C(=O)OCCCC)c3)C2)[C@H](C)[C@@H]2[C@@H]([C@@H](C)O)C(=O)N12	16.9	> 25		9.4	> 95	> 95	1	13.1		2		2.8				
CCCCCCCCOC(=O)C1=C(S[C@@H]2CN[C@H](C(=O)Nc3cccc(C(=O)OCCCCCCCC)c3)C2)[C@H](C)[C@@H]2[C@@H]([C@@H](C)O)C(=O)N12	1.1	> 25			> 95	> 95	80			4		0.6			BLD	BLD
CCOC(=O)C1=C(S[C@@H]2CN[C@H](C(=O)Nc3cccc(C(=O)OCC)c3)C2)[C@H](C)[C@@H]2[C@@H]([C@@H](C)OC(C)=O)C(=O)N12	23.3	> 25		11.3	> 95	> 95	37	15.4		0		< 0.1	2.2	1.8		
CCOC(=O)C1=C(S[C@@H]2CN[C@H](C(=O)Nc3cccc(C(=O)OCC)c3)C2)[C@H](C)[C@@H]2[C@@H]([C@@H](C)OC(=O)CC)C(=O)N12	20.2	> 25		9.1	> 95	> 95	22	12.6	BLD	0			1.6	1.3		
CCOC(=O)C1=C(S[C@@H]2CN[C@H](C(=O)Nc3cccc(C(=O)OCC)c3)C2)[C@H](C)[C@@H]2[C@@H]([C@@H](C)OC(=O)[C@@H](N)C(C)C)C(=O)N12	14.9	> 25		6.5	> 95	> 95	38	9.7	BLD	0			1	0.9		
Cc1oc(=O)oc1COC(=O)N1C[C@@H]2C[C@H]1C(=O)Nc1cccc(c1)C(=O)OC/C=C\COC(=O)C1=C(S2)[C@H](C)[C@@H]2[C@@H]([C@@H](C)O)C(=O)N12		> 25			> 95	> 95	20			0						
Cc1oc(=O)oc1COC(=O)N1C[C@@H]2C[C@H]1C(=O)Nc1cccc(c1)C(=O)OC/C=C/COC(=O)C1=C(S2)[C@H](C)[C@@H]2[C@@H]([C@@H](C)O)C(=O)N12		> 25			> 95	> 95	17			0						
Cc1oc(=O)oc1COC(=O)N1C[C@@H]2C[C@H]1C(=O)Nc1cccc(c1)C(=O)OCc1oc(=O)oc1COC(=O)C1=C(S2)[C@H](C)[C@@H]2[C@@H]([C@@H](C)O)C(=O)N12		> 25			> 95	> 95	0			0						
CCOC(=O)C1=C(S[C@H]2C[C@@H](C(=O)Nc3cccc(C(=O)OCC)c3)N(C(=O)OCc3oc(=O)oc3C)C2)[C@H](C)[C@@H]2[C@@H]([C@@H](C)O)C(=O)N12	14.4	> 25		3.4	> 95	> 95	9	6.4	BLD	0			3.1	0.7		

Further lines, results first:

F (Canis familiaris [1]) [%]	degraded at 1 h, 1 µM [2] [%]	AUC (Canis familiaris [3]) [µM·h]	AUC (Canis familiaris [4]) [µM·h]	remaining at 3 h, 50 µM [5] [%]	remaining at 3 h, 50 µM [6] [%]	remaining at 1 h, 50 µM [7] [%]	F (Canis familiaris [8]) [%]	AUC (Canis familiaris [3]; BLD = below limit of detection)	remaining at 1 h, 50 µM [9] [%]	AUC (Canis familiaris [10]; BLD = below limit of detection)	AUC(0-t) at 8 h [11] [µM·h]	AUC (Canis familiaris [12]) [µM·h]	AUC (Canis familiaris [10]) [µM·h]	AUC (Canis familiaris [4]; BLD = below limit of detection)	F (Canis familiaris [8]; BLD = below limit of detection)	SMILES
0.7	> 25	0.1	0.4	> 95	> 95	34	0.5									C[C@@H](O)[C@H]1C(=O)N2C3=C(S[C@@H]4CN[C@@H](C4)C(=O)Nc4cccc(c4)C(=O)OCCCOC3=O)[C@H](C)[C@H]12
	> 25			> 95	> 95	21			0							C[C@@H](O)[C@H]1C(=O)N2C3=C(S[C@@H]4CN[C@@H](C4)C(=O)Nc4cccc(c4)C(=O)OC/C=C\COC3=O)[C@H](C)[C@H]12
1	> 25		0.7	> 95	> 95	0	1	BLD	0							C[C@@H](O)[C@H]1C(=O)N2C3=C(S[C@@H]4CN[C@@H](C4)C(=O)Nc4cccc(c4)C(=O)OCc4oc(=O)oc4COC3=O)[C@H](C)[C@H]12
	> 25			> 95	> 95	60			0							C[C@@H](O)[C@H]1C(=O)N2C3=C(S[C@@H]4CN[C@@H](C4)C(=O)Nc4cccc(c4)C(=O)OCOCOC3=O)[C@H](C)[C@H]12
16	> 25		10.1	> 95	> 95	30	13.4		0		0.1					CC(=O)O[C@H](C)[C@H]1C(=O)N2C3=C(S[C@@H]4CN[C@@H](C4)C(=O)Nc4cccc(c4)C(=O)OCOCOC3=O)[C@H](C)[C@H]12
